Source: ChEMBL document CHEMBL1150203, “Antimicrobial diterpenes of Croton sonderianus, 1. Hardwickic and 3,4-secotrachylobanoic acids” (1991)
Structures can show the parent of a compound that is named as a salt. Active and inactive are the calls of the source. The rule behind the calls is not given here.

How the values were obtained:
[1] = tested on: Bacillus subtilis; assay: Antibacterial activity against Bacillus subtilis ATCC 6633 at 1 mg/ml after 48 hrs by agar-well diffusion assay; assay type: functional; details: ATCC 6633, 48 h, read-out: IZ
In short: (§1)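 Agar-well diffusion on eugon agar, bacteria streaked by quadrant method from broth culture diluted 1:10 in sterile water; 11 mm wells given 100 μl of compound at 1 mg/ml; 37° incubation. Zone width (mm) read at 24 and 48 h, coded –, + (1–2), ++ (3–6), +++ (7–12), ++++ (>13); streptomycin sulfate positive control.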

[2] = tested on: Saccharomyces cerevisiae; assay: Antifungal activity against Saccharomyces cerevisiae ATCC 9763 at 1 mg/ml after 72 hrs by agar-well diffusion assay; assay type: functional
In short: (§2)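 Fungi and yeasts streaked on mycophil agar from broth culture diluted 1:10 in sterile water; 100 μl of compound at 1 mg/ml placed in 11 mm cork-borer wells; plates held at 30°. Inhibition zone width (mm) recorded at 48 and 72 h and coded – to ++++ (1–2, 3–6, 7–12, >13 mm); amphotericin B positive control.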

[3] = tested on: Escherichia coli; assay: Antibacterial activity against Escherichia coli ATCC 10536 at 1 mg/ml after 24 hrs by agar-well diffusion assay; assay type: functional; in short: as §1
[4] = tested on: Trichophyton mentagrophytes; assay: Antifungal activity against Trichophyton mentagrophytes ATCC 9972 at 1 mg/ml after 72 hrs by agar-well diffusion assay; assay type: functional; in short: as §2
[5] = tested on: Helminthosporium; assay: Antifungal activity against Helminthosporium ATCC 4671 at 1 mg/ml after 48 hrs by agar-well diffusion assay; assay type: functional; in short: as §2
[6] = tested on: Pseudomonas aeruginosa; assay: Antibacterial activity against Pseudomonas aeruginosa ATCC 15442 at 1 mg/ml after 24 hrs by agar-well diffusion assay; assay type: functional; in short: as §1
[7] = tested on: Staphylococcus aureus; assay: Antibacterial activity against Staphylococcus aureus ATCC 6538 at 1 mg/ml after 24 hrs by agar-well diffusion assay; assay type: functional; details: for zone of inhibition at 1000 µg/mL: ATCC 6538, 24 h, read-out: IZ; in short: as §1
[8] = tested on: Helminthosporium; assay: Antifungal activity against Helminthosporium ATCC 4671 at 1 mg/ml after 72 hrs by agar-well diffusion assay; assay type: functional; in short: as §2
[9] = tested on: Aspergillus niger; assay: Antifungal activity against Aspergillus niger ATCC 16888 at 1 mg/ml after 72 hrs by agar-well diffusion assay; assay type: functional; in short: as §2
[10] = tested on: Trametes sanguinea; assay: Antifungal activity against Polyporus sanguineus ATCC 16422 at 1 mg/ml after 48 hrs by agar-well diffusion assay; assay type: functional; in short: as §2
[11] = tested on: Staphylococcus aureus; assay: Antibacterial activity against Staphylococcus aureus ATCC 6538 at 1 mg/ml after 48 hrs by agar-well diffusion assay; assay type: functional; details: for zone of inhibition at 1000 µg/mL: ATCC 6538, 48 h, read-out: IZ; in short: as §1
[12] = tested on: Bacillus subtilis; assay: Antibacterial activity against Bacillus subtilis ATCC 6633 at 1 mg/ml after 24 hrs by agar-well diffusion assay; assay type: functional; details: ATCC 6633, 24 h, read-out: IZ; in short: as §1
[13] = tested on: Trametes sanguinea; assay: Antifungal activity against Polyporus sanguineus ATCC 16422 at 1 mg/ml after 72 hrs by agar-well diffusion assay; assay type: functional; in short: as §2
[14] = tested on: Saccharomyces cerevisiae; assay: Antifungal activity against Saccharomyces cerevisiae ATCC 9763 at 1 mg/ml after 48 hrs by agar-well diffusion assay; assay type: functional; in short: as §2
[15] = tested on: Trichophyton mentagrophytes; assay: Antifungal activity against Trichophyton mentagrophytes ATCC 9972 at 1 mg/ml after 48 hrs by agar-well diffusion assay; assay type: functional; in short: as §2
[16] = tested on: Pseudomonas aeruginosa; assay: Antibacterial activity against Pseudomonas aeruginosa ATCC 15442 at 1 mg/ml after 48 hrs by agar-well diffusion assay; assay type: functional; in short: as §1
[17] = tested on: Aspergillus niger; assay: Antifungal activity against Aspergillus niger ATCC 16888 at 1 mg/ml after 48 hrs by agar-well diffusion assay; assay type: functional; in short: as §2
[18] = tested on: Candida albicans; assay: Antifungal activity against Candida albicans ATCC 10231 at 1 mg/ml after 72 hrs by agar-well diffusion assay; assay type: functional; details: ATCC 10231, 72 h, read-out: IZ; in short: as §2
[19] = tested on: Escherichia coli; assay: Antibacterial activity against Escherichia coli ATCC 10536 at 1 mg/ml after 48 hrs by agar-well diffusion assay; assay type: functional; in short: as §1
[20] = tested on: Candida albicans; assay: Antifungal activity against Candida albicans ATCC 10231 at 1 mg/ml after 48 hrs by agar-well diffusion assay; assay type: functional; details: ATCC 10231, 48 h, read-out: IZ; in short: as §2
[21] = tested on: Mycolicibacterium smegmatis; assay: Antibacterial activity against Mycobacterium smegmatis ATCC 607 at 1 mg/ml after 48 hrs by agar-well diffusion assay; assay type: functional; details: ATCC 607, 48 h, read-out: IZ
In short: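 Quadrant-streaked eugon agar plates (broth culture diluted 1:10 in water) with 11 mm wells receiving 100 μl of 1 mg/ml compound, incubated at 37°; inhibition zone width in mm scored at 48 h and 72 h as –, +, ++, +++, ++++ (1–2, 3–6, 7–12, >13 mm); streptomycin sulfate control.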

[22] = tested on: Mycolicibacterium smegmatis; assay: Antibacterial activity against Mycobacterium smegmatis ATCC 607 at 1 mg/ml after 48 hrs by agar-well diffusion assay; details: ATCC 607, 48 h, read-out: IZ

| Structure (SMILES) | zone of inhibition at 1000 µg/mL [1] | inhibition zone (IZ) [2] | inhibition zone (IZ) [3] | inhibition zone (IZ) [4] | inhibition zone (IZ) [5] | inhibition zone (IZ) [6] | zone of inhibition at 1000 µg/mL [7] | inhibition zone (IZ) [9] | inhibition zone (IZ) [10] | zone of inhibition at 1000 µg/mL [12] | inhibition zone (IZ) [13] | inhibition zone (IZ) [14] | inhibition zone (IZ) [16] | inhibition zone (IZ) [17] | zone of inhibition at 1000 µg/mL [18] | inhibition zone (IZ) [19] | zone of inhibition at 1000 µg/mL [20] | zone of inhibition at 1000 µg/mL [21] | zone of inhibition at 1000 µg/mL [22] | zone of inhibition at 1000 µg/mL [11] | also measured |
| --- | --- | --- | --- | --- | --- | --- | --- | --- | --- | --- | --- | --- | --- | --- | --- | --- | --- | --- | --- | --- | --- |
| C=C(C)[C@@H]1CC[C@@]23C[C@@H]4[C@@H](C[C@H]2[C@]1(C)CCCO)[C@@]4(C)C3 | 3 mm | inactive | inactive | inactive | inactive | inactive | 1 mm | inactive | inactive | 3 mm | inactive | inactive | inactive | inactive | 1 mm | inactive | 1 mm | 1 mm | 1 mm | – | inhibition zone (IZ) [8]: inactive; inhibition zone (IZ) [11]: inactive; inhibition zone (IZ) [15]: inactive |
| COC(=O)C1=CCC[C@@H]2[C@@](C)(CCc3ccoc3)[C@H](C)CC[C@@]12C [HARDWICKIC ACID METHYL ESTER] | 1 mm | inactive | inactive | – | – | inactive | 1 mm | inactive | inactive | 1 mm | inactive | inactive | inactive | inactive | 1 mm | inactive | 1 mm | 1 mm | 1 mm | 1 mm | zone of inhibition at 1000 µg/mL ([4]; ATCC 9972, 72 h, read-out: IZ): 1 mm; zone of inhibition at 1000 µg/mL ([5]; ATCC 4671, 48 h, read-out: IZ): 1 mm; zone of inhibition at 1000 µg/mL ([8]; ATCC 4671, 72 h, read-out: IZ): 1 mm; zone of inhibition at 1000 µg/mL ([15]; ATCC 9972, 48 h, read-out: IZ): 1 mm |
| C=C(C)[C@@H]1CC[C@@]23C[C@@H]4[C@@H](C[C@H]2[C@]1(C)CCC(=O)OC)[C@@]4(C)C3 | 1 mm | – | inactive | – | – | inactive | 1 mm | – | – | 1 mm | – | – | inactive | – | – | inactive | – | 1 mm | 1 mm | 1 mm | – |
| COC(=O)CC[C@]1(C)C(C(C)=O)CC[C@@]23C[C@@H]4[C@@H](CC21)[C@@]4(C)C3 (stereo not given in full) | 3 mm | inactive | inactive | inactive | inactive | inactive | – | inactive | inactive | 7 mm | inactive | inactive | inactive | inactive | 1 mm | inactive | 1 mm | – | 3 mm | – | inhibition zone (IZ) [7]: inactive; inhibition zone (IZ) [8]: inactive; inhibition zone (IZ) [11]: inactive; inhibition zone (IZ) [15]: inactive |
| CN[C@@H]1[C@H](O[C@H]2[C@H](O[C@H]3[C@H](O)[C@@H](O)[C@H](N=C(N)N)[C@@H](O)[C@@H]3N=C(N)N)O[C@@H](C)[C@]2(O)C=O)O[C@@H](CO)[C@H](O)[C@H]1O [STREPTOMYCIN SULFATE] | 7 mm | – | – | – | – | – | 7 mm | – | – | 7 mm | – | – | – | – | – | – | – | > 12 mm | > 12 mm | 7 mm | zone of inhibition at 1000 µg/mL ([3]; ATCC 10536, 24 h, read-out: IZ): 7 mm; zone of inhibition at 1000 µg/mL ([6]; ATCC 15442, 24 h, read-out: IZ): 7 mm; zone of inhibition at 1000 µg/mL ([16]; ATCC 15442, 48 h, read-out: IZ): 3 mm; zone of inhibition at 1000 µg/mL ([19]; ATCC 10536, 48 h, read-out: IZ): 7 mm |
